For 6 compounds, EC50 results are on record in ChEMBL document CHEMBL1151195, “New isoprenylated flavones, artochamins A--E, and cytotoxic principles from Artocarpus chama” (2004).

Values after ≈ are worked out from the molar mass of the structure shown.

The first assay concerns A549. Nature of the assay: Cytotoxicity against human A549 cells. Format: functional. The following applies: read-out: ED50 (the source's name). Summed up:
(§1)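 Growth inhibition in cultured human tumor cell lines. Compound stocks were made in DMSO and held at -70 °C, then diluted into culture medium to a final DMSO level of ≤1% (v/v).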
With `COc1cc2oc(-c3ccc(O)cc3O)c(CC=C(C)C)c(=O)c2c(O)c1/C=C/C(C)C` [ARTOCARPIN], the EC50 turned out to be 3.3 µg/mL (≈ 7.56 µM).
On the same count and under the same terms, in the case of `CC1(C)C=Cc2c(cc(O)c3c(=O)cc(-c4ccc(O)c(O)c4)oc23)O1` [ARTOCHAMIN C] it was 3 µg/mL (≈ 8.51 µM); in that of `CC(C)=CCc1c2c(c(O)c3c(=O)c4c(oc13)-c1c(O)cc(O)c3c1C(C4)C(C)(C)O3)C=CC(C)(C)O2` (centres undefined) [ARTONIN A], 6.1 µg/mL (≈ 12.1 µM); in that of `CC(C)=CCc1c(-c2cc(O)c(O)cc2O)oc2c3c(cc(O)c2c1=O)OC(C)(C)C=C3` [ARTONIN E], 8.5 µg/mL (≈ 19.5 µM).
Consider `CC1(C)C=Cc2c(cc(O)c3c(=O)c4c(oc23)-c2c(O)cc(O)c3c2C(C4)C(C)(C)O3)O1` (centres undefined) [CYCLOARTOBILOXANTHONE], for which the EC50 was 7.2 µg/mL (≈ 16.6 µM).
The same measure, in the same setting: in the case of `COc1ccc2c(c1)OC(C=C(C)C)c1c-2oc2cc(O)c(/C=C/C(C)C)c(O)c2c1=O` (centres undefined) [CYCLOARTOCARPIN A] it was 6.6 µg/mL (≈ 15.2 µM).

The next assay deals with MCF7. Nature of the assay: Cytotoxicity against human MCF7 cells. Format: functional. The note with it: read-out: ED50 (the source's name). A digest of the protocol:
as §1
As to `COc1cc2oc(-c3ccc(O)cc3O)c(CC=C(C)C)c(=O)c2c(O)c1/C=C/C(C)C` [ARTOCARPIN], the EC50 is 3.3 µg/mL (≈ 7.56 µM).
The same measure, in the same setting: next, `CC1(C)C=Cc2c(cc(O)c3c(=O)cc(-c4ccc(O)c(O)c4)oc23)O1` [ARTOCHAMIN C]: 2.2 µg/mL (≈ 6.24 µM).
The same measure, in the same setting: in the case of `CC(C)=CCc1c2c(c(O)c3c(=O)c4c(oc13)-c1c(O)cc(O)c3c1C(C4)C(C)(C)O3)C=CC(C)(C)O2` (centres undefined) [ARTONIN A] it was 6.7 µg/mL (≈ 13.3 µM); in that of `CC(C)=CCc1c(-c2cc(O)c(O)cc2O)oc2c3c(cc(O)c2c1=O)OC(C)(C)C=C3` [ARTONIN E], 2.2 µg/mL (≈ 5.04 µM).
As for `CC1(C)C=Cc2c(cc(O)c3c(=O)c4c(oc23)-c2c(O)cc(O)c3c2C(C4)C(C)(C)O3)O1` (centres undefined) [CYCLOARTOBILOXANTHONE], the EC50 worked out at 7.7 µg/mL (≈ 17.7 µM).
For the compound `COc1ccc2c(c1)OC(C=C(C)C)c1c-2oc2cc(O)c(/C=C/C(C)C)c(O)c2c1=O` (centres undefined) [CYCLOARTOCARPIN A], the EC50 is 6 µg/mL (≈ 13.8 µM).

In a further assay the test system is 1A9. Description: Cytotoxicity against human 1A9 cells. The following applies: read-out: ED50 (the source's name). Format: functional. Summed up: as §1
With `COc1cc2oc(-c3ccc(O)cc3O)c(CC=C(C)C)c(=O)c2c(O)c1/C=C/C(C)C` [ARTOCARPIN], the EC50 is 3.4 µg/mL (≈ 7.79 µM).
For the compound `CC1(C)C=Cc2c(cc(O)c3c(=O)cc(-c4ccc(O)c(O)c4)oc23)O1` [ARTOCHAMIN C], the EC50 amounted to 2 µg/mL (≈ 5.68 µM).
Take `CC(C)=CCc1c(-c2cc(O)c(O)cc2O)oc2c3c(cc(O)c2c1=O)OC(C)(C)C=C3` [ARTONIN E]: the EC50 was less than 1.25 µg/mL.

The next assay deals with HCT-8. Description: Cytotoxicity against human HCT8 cells. Format: functional. The note with it: read-out: ED50 (the source's name). A digest of the protocol:
as §1
Consider `COc1cc2oc(-c3ccc(O)cc3O)c(CC=C(C)C)c(=O)c2c(O)c1/C=C/C(C)C` [ARTOCARPIN], for which the EC50 amounted to 3.8 µg/mL (≈ 8.71 µM).
The same measure, in the same setting: next, `CC1(C)C=Cc2c(cc(O)c3c(=O)cc(-c4ccc(O)c(O)c4)oc23)O1` [ARTOCHAMIN C]: 2.3 µg/mL (≈ 6.53 µM); `CC(C)=CCc1c(-c2cc(O)c(O)cc2O)oc2c3c(cc(O)c2c1=O)OC(C)(C)C=C3` [ARTONIN E]: 3.3 µg/mL (≈ 7.56 µM).

Another assay has as its system CAKI-1. Nature of the assay: Cytotoxicity against human Caki1 cells. Format: functional. The following applies: read-out: ED50 (the source's name). A digest of the protocol: as §1
In the case of `COc1cc2oc(-c3ccc(O)cc3O)c(CC=C(C)C)c(=O)c2c(O)c1/C=C/C(C)C` [ARTOCARPIN], the EC50 was determined as 4.9 µg/mL (≈ 11.2 µM).
The same measure, in the same setting: next, `CC1(C)C=Cc2c(cc(O)c3c(=O)cc(-c4ccc(O)c(O)c4)oc23)O1` [ARTOCHAMIN C]: 5.3 µg/mL (≈ 15 µM); `CC(C)=CCc1c(-c2cc(O)c(O)cc2O)oc2c3c(cc(O)c2c1=O)OC(C)(C)C=C3` [ARTONIN E]: 9.7 µg/mL (≈ 22.2 µM).

In a further assay the test system is SK-MEL-2. Description: Cytotoxicity against human SK-MEL-2 cells. Format: functional. The following applies: read-out: ED50 (the source's name). A digest of the protocol: as §1
For `COc1cc2oc(-c3ccc(O)cc3O)c(CC=C(C)C)c(=O)c2c(O)c1/C=C/C(C)C` [ARTOCARPIN], the EC50 came out at 5.4 µg/mL (≈ 12.4 µM).
The same measure, in the same setting: next, `CC1(C)C=Cc2c(cc(O)c3c(=O)cc(-c4ccc(O)c(O)c4)oc23)O1` [ARTOCHAMIN C]: 2.3 µg/mL (≈ 6.53 µM).
Consider `CC(C)=CCc1c(-c2cc(O)c(O)cc2O)oc2c3c(cc(O)c2c1=O)OC(C)(C)C=C3` [ARTONIN E], for which the EC50 was found to be 4.3 µg/mL (≈ 9.85 µM).

Test system in a further assay: not listed separately
Description: Cytotoxicity against human U87MG cells. The note with it: U-87 MG, read-out: ED50 (the source's name). Format: functional, U-87MG ATCC. A digest of the protocol:
as §1
With `COc1cc2oc(-c3ccc(O)cc3O)c(CC=C(C)C)c(=O)c2c(O)c1/C=C/C(C)C` [ARTOCARPIN], the EC50 amounted to 3.7 µg/mL (≈ 8.48 µM).
On the same count and under the same terms, in the case of `CC1(C)C=Cc2c(cc(O)c3c(=O)cc(-c4ccc(O)c(O)c4)oc23)O1` [ARTOCHAMIN C] it was 7.2 µg/mL (≈ 20.4 µM); in that of `CC(C)=CCc1c(-c2cc(O)c(O)cc2O)oc2c3c(cc(O)c2c1=O)OC(C)(C)C=C3` [ARTONIN E], 6.4 µg/mL (≈ 14.7 µM).

The next assay deals with PC-3. Description: Cytotoxicity against human PC3 cells. Format: functional. The note with it: read-out: ED50 (the source's name). Summed up: as §1
In the case of `COc1cc2oc(-c3ccc(O)cc3O)c(CC=C(C)C)c(=O)c2c(O)c1/C=C/C(C)C` [ARTOCARPIN], the EC50 turned out to be 4.1 µg/mL (≈ 9.39 µM).
On the same count and under the same terms, next, `CC1(C)C=Cc2c(cc(O)c3c(=O)cc(-c4ccc(O)c(O)c4)oc23)O1` [ARTOCHAMIN C]: 4.2 µg/mL (≈ 11.9 µM); `CC(C)=CCc1c(-c2cc(O)c(O)cc2O)oc2c3c(cc(O)c2c1=O)OC(C)(C)C=C3` [ARTONIN E]: 6.9 µg/mL (≈ 15.8 µM).

A further assay has as its system MDA-MB-231. Nature of the assay: Cytotoxicity against human MDA-MB-231 cells. Format: functional. The note with it: read-out: ED50 (the source's name). A digest of the protocol: as §1
Turning to `COc1cc2oc(-c3ccc(O)cc3O)c(CC=C(C)C)c(=O)c2c(O)c1/C=C/C(C)C` [ARTOCARPIN], the EC50 came to 3.8 µg/mL (≈ 8.71 µM).
On the same count and under the same terms, next, `CC1(C)C=Cc2c(cc(O)c3c(=O)cc(-c4ccc(O)c(O)c4)oc23)O1` [ARTOCHAMIN C]: 6.2 µg/mL (≈ 17.6 µM); `CC(C)=CCc1c(-c2cc(O)c(O)cc2O)oc2c3c(cc(O)c2c1=O)OC(C)(C)C=C3` [ARTONIN E]: 3 µg/mL (≈ 6.87 µM).

In another assay the test system is KB. Nature of the assay: Cytotoxicity against human KB cells. Format: functional. The following applies: read-out: ED50 (the source's name). A digest of the protocol:
as §1
Consider `COc1cc2oc(-c3ccc(O)cc3O)c(CC=C(C)C)c(=O)c2c(O)c1/C=C/C(C)C` [ARTOCARPIN], for which the EC50 stood at 3.2 µg/mL (≈ 7.33 µM).
Still for that read-out and setting: in the case of `CC1(C)C=Cc2c(cc(O)c3c(=O)cc(-c4ccc(O)c(O)c4)oc23)O1` [ARTOCHAMIN C] it was 3.4 µg/mL (≈ 9.65 µM).
For `CC(C)=CCc1c(-c2cc(O)c(O)cc2O)oc2c3c(cc(O)c2c1=O)OC(C)(C)C=C3` [ARTONIN E], the EC50 worked out at 6.5 µg/mL (≈ 14.9 µM).

Test system in a further assay: not listed separately
Description: Cytotoxicity against human KBVIN cells. The following applies: read-out: ED50 (the source's name). Format: functional. Summed up:
as §1
On to `COc1cc2oc(-c3ccc(O)cc3O)c(CC=C(C)C)c(=O)c2c(O)c1/C=C/C(C)C` [ARTOCARPIN], for which the EC50 is 3.6 µg/mL (≈ 8.25 µM).
Still for that read-out and setting: next, `CC1(C)C=Cc2c(cc(O)c3c(=O)cc(-c4ccc(O)c(O)c4)oc23)O1` [ARTOCHAMIN C]: 3.4 µg/mL (≈ 9.65 µM); `CC(C)=CCc1c(-c2cc(O)c(O)cc2O)oc2c3c(cc(O)c2c1=O)OC(C)(C)C=C3` [ARTONIN E]: more than 10 µg/mL.
